Measurements reported in the EternaBench riboswitch data.

System: MS2 coat protein
Assay: apparent Kd, MS2 coat protein; higher = weaker binding; RNA-MaP array; FMN 200 µM where present
Method in brief: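 Designs were transcribed by stalled E. coli RNA polymerase on Illumina sequencing-chip clusters. They were titrated with SNAP-549-labelled MS2 coat protein from 0.7 or 1.5 nM, doubling to 3 µM, in 100 mM Tris-HCl pH 7.5, 80 mM KCl, 4 mM MgCl2, BSA, DTT, yeast tRNA and Tween-20, without and then with constant ligand. The apparent Kd is the median of filtered per-cluster fits after normalisation of green signal to red-channel RNA signal and control-cluster median Fmax.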

[1] = designed as: OFF switch for flavin mononucleotide, no ligand
[2] = ligand present: flavin mononucleotide, designed as: OFF switch for flavin mononucleotide
[3] = ligand present: flavin mononucleotide, designed as: ON switch for flavin mononucleotide
[4] = designed as: ON switch for flavin mononucleotide, no ligand

Sequence | apparent Kd [1] | apparent Kd [2] | apparent Kd [3] | apparent Kd [4]
UAUCCGCUAGGAUAUACUAUAUUGUCCUCGUGAGUGAUGCUACAUGAGGAUCACCCAUGUAGAAGGAGCGCGUG | 0.0273 µM | 0.0307 µM |  | 
UGUCGGAGCAGAGGAUAUUACAUGAGGAUCACCCAUGUAUGAACCAAUUGCUGGAAACAGCAAUGUAAGAAGGCUGCUCCGACA | 0.00504 µM | 0.00944 µM |  | 
GUAGCAUGAUUAGGAUAUUCAGCGAAUAGAUUGACAUGAGGAUCACCCAUGUGGCGAAAGCCGAGGGAGAAGGGAUGAUGCUAC |  |  | 0.0474 µM | 
AAUGAGUUUCUCACACUGUUCACAUGAGGAUCACCCAUGUACAGAAGGUAGAGACUUCCGGUCGCUAAGGAUAUGUAGAGGGUC | 0.00505 µM | 0.00601 µM |  | 
AGGGUAUGAACAUGAGGAUCACCCAUGUAAACGGAAACGAAUGAGGAUAUCGAUAGCAAAGCUAUCGAGAAGGCAUGGGACCCU |  |  | 0.0491 µM | 0.286 µM
UUAGCAACAUGAGGAUCACCCAUGUAGGAUAUCGCUAUUGUAAUCAUGAAACAUGAUUACAAUAGCGAGAAGGACAUAUGCUAA | 0.00642 µM | 0.00948 µM |  | 
GGACGUCCCAUUAACAUGAGGAUCACCCAUGUCAAAAGACAUGAGGAUAUGCUACCUAAUUGGUAGCAGAAGGCAUGGACGUCC |  |  | 0.0854 µM | 0.878 µM
GCCAAUACCGAGGAUAUCCUGAAGCACAUAUCUGGAGAAGGCGGUACAUGAGGAUCACCCAUGUGCUCGUGAGA | 0.0216 µM | 0.033 µM |  | 
CAUUAUUAUCGAGGAUAUCCUAUUGAAAUUCUGGGAGAAGGCGGACUCAACAUGAGGAUCACCCAUGUGAGACGGGUGCUAGGG | 0.0268 µM | 0.0252 µM |  | 
GGACGUCUCAUUUACAUGAGGAUCACCCAUGUCGAUAGACAUGAGGAUAUGGAUCCGAAUCGGAUCCAGAAGGCAUGGACGUCC |  |  | 0.0634 µM | 1.13 µM
GAUAAAGGAGUAGGAUAUGCACAUGGUAGGCUUAUCUUUAUGGCGACAUGAGGAUCACCCAUGUUGCAGAAGGGCUUCCCAUUG | 0.034 µM | 0.0259 µM |  | 
ACAUGAUCAGGAUAUACAUGAGGAUCACCCAUGUUUAUCAAAAAAGGGCUUUCUACAUGUAGAAGGGAUCUUGU | 0.0218 µM | 0.0399 µM |  | 
GUAUCAUACCAAGGAUAUUUAGGACUUGUAUAGACAUGAGGAUCACCCAUGUGGCGUUAGUCACGGGAGAAGGUGGUAUGAUAC |  |  | 0.0175 µM | 0.0884 µM
CGAUAGGACAGAGGAUAUACACAUGAGGAUCACCCAUGUAAUUACAACUCAUGAGGAUCACCCAUGUAGAAGGCUGUCCUAUCG | 0.397 µM | 0.43 µM |  | 
GUGUAGAUAGGAUAUGCAUGAGUCUAGCGAAGCUAGGCUCUACAUGAGGAUCACCCAUGUAGAAGGGUCUACAC | 0.0206 µM | 0.0172 µM |  | 
UGGUACUAGGGAGGAUAUGGGAAGAUACAUGAGGAUCACCCAUGUUUACGAAUGCCGAGAGGCAACUAGAAGGCCCUAGUACCU |  |  | 0.0195 µM | 0.315 µM
UUCGCUAAGGUGUAGCGAGACAUGCAAGAAGGGUGAAGAACAUGAGGAUCACCCAUGUAAUCCUUACAGGAUAUUGAUUGACGA |  |  | 0.181 µM | 0.307 µM
GUUAUAACAGUCAGGAUAUUUAAGCUUAUCGAGCUAGAGAAGGGACAUGAGGAUCACCCAUGUAGCCUCGUUAG | 0.016 µM | 0.0171 µM |  | 
UGUCGGAGCAGAGGAUAUUACAUGAGGAUCACCCAUGUAUGAACCAAUAGCUGGAAAUAGCAAUGUAAGAAGGCUGCUCCGACA | 0.0158 µM | 0.168 µM |  | 
CGGCAAAGGAAGGAUAUGCUAGACGAAAGUCUAGCAGAAGGUCCUACAUGAGGAUCACCCAUGUGUCCUAGCCG | 0.0454 µM | 0.0551 µM |  | 
ACGGAACAUGAGGAUCACCCAUGUAUCUGAAAUAUGGACUCACAGGAUAUCCAGAGUUGCCAAUCGGAGAAGGGUGACUCCAGA |  |  | 0.0167 µM | 0.0201 µM
GUCAGCCCGUGAGGAUAUACAACACUGCUUCGGCAGUGUAUUAAGAUCACAUGAGGAUCACCCAUGUAGAAGGCACGAGCUGAU | 0.0131 µM | 0.266 µM |  | 
AAUAAACUCACAGGAUAUAGCAGAGGUCACGUGAACUUACAGGCGACGAUGCUAGAAGGGUGACCACAUGAGGAUCACCCAUGU |  |  | 0.135 µM | 0.862 µM
AAAAAAAAAACUGAGGAUAUGAAAUAAUAGACAUGAGGAUCACCCAUGUUUUCGGUCGAAAAAAUGCAGAAGGCAGAAAAAAAAAA |  |  | 0.0291 µM | 0.0316 µM
GCACUGACAGGAUAUACAUGAGGAUCACCCAUGUGACCCUUAUAGUACUCGCGUACUGGUAGAAGGGUCUGUGC | 0.0788 µM | 0.558 µM |  | 
GGAUGUGUGUAAGGAUAUGCAUCACUGAGAAAUUUAGUGAGGAAGAUCACAUGAGGAUCACCCAUGUAGAAGGUACACACGUGG | 0.0108 µM | 0.0527 µM |  | 
AGGUAAGAGUUAAUUGUGACGGUGAGAAGGCAAAUGGUUGUGAUUAACAUGAGGAUCACCCAUGUUGAGGAUAUCACCACCAUC | 0.0295 µM | 0.137 µM |  | 
CGAUAGGACAGAGGAUAUACGUGCUAGAGAUACUAGCAAAAUUUCCUCACAUGAGGAUCACCCAUGUAGAAGGCUGUCCUAUCG | 0.0156 µM | 0.439 µM |  | 

Sequence | apparent Kd [1] | apparent Kd [2] | apparent Kd [3] | apparent Kd [4]
UUUGGUUUGCGAGGAUAUGCUUUUAGUAAGUUAGCAGAAGGCGCGUUACAUAGAACCUCUUGUUACAUGAGGAUCACCCAUGUU | 0.0882 µM | 0.095 µM |  | 
AAAGGACGAGGAUAUACAUGAGGAUCACCCAUGUGUAAAACGUAAUAAAAUAACUUAUGUAGAAGGCGUCCAAA | 0.0306 µM | 0.216 µM |  | 
AUCAAUCAUGUAGGAUAUGCGUGGCGAAGCUAUGCAGAAGGACAUGAGGAUCACCCAUGUCUUUCUGUCUGCGGACGGACAGGA | 0.0192 µM | 0.0557 µM |  | 
AGCUAGUCAGGAUAUACAAACAUGUCAAAAGACGUGAAGAGACAUGAGGAUCACCCAUGUAGAAGGGACUAGCA | 0.0266 µM | 0.0709 µM |  | 
AGUGUCAUCGAGAAGGCCUCAACAUGAGGAUCACCCAUGUUGCAAAAUGGGAGGAUAUCGAUGAUACAGCUACGUUUCGUAGCA |  |  | 0.00521 µM | 0.0153 µM
AGCUGCAAUCAGAAGGAGUAGGGUACAUGAGGAUCACCCAUGUCCGAUGCUAGGAUAUGAAAGCAGACCCGUGGUACCAAUCCC |  |  | 0.00739 µM | 0.0335 µM
UAGUAUAAGGGCAUUAAACAUGAGGAUCACCCAUGUACGAUAGAGGAUAUGCAUUUCAGUUUAGAGUAGAAGGUUAGAGAAUAU | 0.0391 µM | 0.0474 µM |  | 
UAAACAUGAGGAUCACCCAUGUAAAGAUCGGUAGUAGAGAGUGAGGAUAUACUAAAAUUUAUAGAGUAGAAGGCACUGGGUUCU |  |  | 0.0286 µM | 0.0384 µM
CGCAAGUCAGGAUAUUCGACAGGUAAAUCAGUGGAUCAGAAGGAGAAGGGACAUGAGGAUCACCCAUGUAAGUA | 0.0497 µM | 0.0294 µM |  | 
ACCUCACAUGAGGAUCACCCAUGUUAGGAUAUCUCGAUGCUCCGCGGGCGGGAGCAUCAGAGAAGGAACGUGCA | 0.0201 µM | 0.0218 µM |  | 
AAGAUGUUAGGAUAUCGAAGGUUGUGGCAGGCGGGAAUUUGCGAGAAGGAACAUGAGGAUCACCCAUGUGAAAU | 0.0223 µM | 0.0218 µM |  | 
AUCUAAGAAUUAAUUGUGACUGACAGAAGGCAAUAGUAUGUGACCGACAUGAGGAUCACCCAUGUUGAGGAUAUGUCUUGCUAC | 0.00702 µM | 0.0224 µM |  | 
GCGUUAGUAUCACAUGUAUUACAUGAGGAUCACCCAUGUUACUAGGAUAUGUAUUAGUAUUAUCAACAGAAGGAGUAAUAACGC | 0.0125 µM | 0.0176 µM |  | 
CGAUCGUGUAGAGGAUAUGUUAAACAUGAGGAUCACCCAUGUAAGGUAGAAAUUUUUAUUAACAUACAGAAGGCUACACGAUCG | 0.00808 µM | 0.00566 µM |  | 
GCGUCAGAAUUAAUUGUGACAGACAGAAGGCAAUAGUUCAUGUCAGACAUGAGGAUCACCCAUGUUGAGGAUAUGUAUUUACUC | 0.00754 µM | 0.00835 µM |  | 
UUAUUUUUACAGAAGGUUUAAUAAUAUGUAUGAGAAGGAUAUGUAACAUGAGGAUCACCCAUGUUUUGUCUAUAUGAGGAUCAU | 0.0082 µM | 0.0079 µM |  | 
GCGUCCCGCAGAGGAUAUGUUGUUCCGCCUACAUGAGGAUCACCCAUGUCAAAGGGCUGAUCCCGACAGAAGGCUGAAGGAUAC |  |  | 0.138 µM | 0.13 µM
GCGCUUAUACAGAAGGCCAUAUACAUGAGGAUCACCCAUGUUACAUGGUGGAGGAUAUGUUAUUAAGUACAGGUAGAUGAGCGC |  |  | 0.00538 µM | 0.00598 µM
GUGUACGGAGGAUAUAUGUGGGCAGGCUGACCUGCAGCUUCACAUGAGGAUCACCCAUGUAGAAGGCUGUGCAC | 0.0222 µM | 0.0929 µM |  | 
GCCAUCGCAUGAGGAUAUGGCACCGGUUCGGUGCCAGAAGGCAUGUCAAAUGACAUGAGGAUCACCCAUGUAGUUAAGAUGGCA |  |  | 0.0147 µM | 0.215 µM
GCACUGGAUGUAGGAUAUCAGGACGAUAAGUCCUGAGAAGGACAUGAGGAUCACCCAUGUCCUAAAACCAGUGCAUAUAAUAUA | 0.0144 µM | 0.0167 µM |  | 
GCUAGUAUUGCAGGAUAUUGAUAUUAAUUAUGGCAAGAAGGGCAUUACAUGAGGAUCACCCAUGUUUUCCUUAGUCAUACUAGC | 0.00533 µM | 0.00539 µM |  | 
CUCUCUGAUCGAGGAUAUCGAGCUUCCGCCCUUCGAGAAGGCGACAUGAGGAUCACCCAUGUAAGGAGGACACUCACUCACACG | 0.0264 µM | 0.0225 µM |  | 
UAUAUAUAGUAAGGAUAUGUAUAUAUUUUAUCAACAGAAGGUACUGACAUGAGGAUCACCCAUGUUUUAGUGUGGGCAUGUAGA | 0.0687 µM | 0.0708 µM |  | 
UUGGACGUCGUAGGGUAUGUAGGAUAUUCCUACAUGAGGAUCACCCAUGUUGACAUGGAAGAAGGACAGAAGGACGAUGUCCAU |  |  | 0.00437 µM | 0.106 µM
GGGUACAUCGGAGGAUAUCAUGUAAAUACAUGAGGAUCACCCAUGUCGAUGGAGACAUCGGAGAUUGAGAAGGCCGAUGUACCU |  |  | 0.00875 µM | 0.152 µM
UUCGGCGCACAGAAGGAUCGGUACAUGAGGAUCACCCAUGUAAGCAAAGAUAGGAUAUGUGGAGCUUACAGGGAAAAUGAACAA |  |  | 0.019 µM | 0.0932 µM
